Most compounds without a hit are left out; they make up all but 2.7% or so of the library.
S100A4 inh HTS – blocks human S100A4 binding to myosin IIA peptide; S100A4/TAMRA-MyoIIA peptide fluorescence polarization; actives 0.14% (n = 360,000); inhibition, % at 10.7 µM; P26447;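 active means mean inhibition of at least 70% across replicates, with every replicate also reaching that level; inconclusive means mean inhibition reaches 70% but some replicates fall short; inactive means mean inhibition below 70%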
Target sequence (P26447 whole entry, looked up): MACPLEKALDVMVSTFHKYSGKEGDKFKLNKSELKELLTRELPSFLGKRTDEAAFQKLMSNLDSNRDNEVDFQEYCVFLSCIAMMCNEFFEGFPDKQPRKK
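Test system: S100A4 monomer protein; Medium: HEPES pH 7.2 with CaCl2, KCl, NaCl, DTT, Triton; Probe or stimulus: TAMRA-labelled myosin IIA heavy-chain peptide probe, 5 nM; Doses: one dose per compound; Times: polarization read 5 min after assay mix addition, stable 5–60 min; Benchmarks: neutral control DMSO, positive control TFP.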
DENV2 CPE rescue – inhibitors of DENV2 cytopathic effect. DENV2-infected cells, cytopathic effect rescue, plate reader. CPE inhibition, % at 9.99 µM. actives 1.7% (n = 350,000). AID 651640; in the data active means CPE inhibition above about 20%, passing the limit was not always enough; inconclusive means no clear call, values can overlap the other calls; tested in BHK-21 cells;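 further: 0% = median of neutral control wells and 100% = median of positive control wells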
MLL AF4-AF9 inh – MLL-AF4/AF9 protein interaction inhibition; AlphaScreen, biotin-AF4 peptide binding to FLAG-AF9; inhibition, % at 10 µM; actives 0.47% (n = 350,000); AID 651704;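 active means every replicate reaching a set inhibition limit, whatever the replicate mean, cut at about 25% in these data; inconclusive means mean inhibition reaches that limit but some replicates miss it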;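 further: 0% = plate neutral control median and 100% = total signal loss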
Target sequence (P42568 whole entry, looked up): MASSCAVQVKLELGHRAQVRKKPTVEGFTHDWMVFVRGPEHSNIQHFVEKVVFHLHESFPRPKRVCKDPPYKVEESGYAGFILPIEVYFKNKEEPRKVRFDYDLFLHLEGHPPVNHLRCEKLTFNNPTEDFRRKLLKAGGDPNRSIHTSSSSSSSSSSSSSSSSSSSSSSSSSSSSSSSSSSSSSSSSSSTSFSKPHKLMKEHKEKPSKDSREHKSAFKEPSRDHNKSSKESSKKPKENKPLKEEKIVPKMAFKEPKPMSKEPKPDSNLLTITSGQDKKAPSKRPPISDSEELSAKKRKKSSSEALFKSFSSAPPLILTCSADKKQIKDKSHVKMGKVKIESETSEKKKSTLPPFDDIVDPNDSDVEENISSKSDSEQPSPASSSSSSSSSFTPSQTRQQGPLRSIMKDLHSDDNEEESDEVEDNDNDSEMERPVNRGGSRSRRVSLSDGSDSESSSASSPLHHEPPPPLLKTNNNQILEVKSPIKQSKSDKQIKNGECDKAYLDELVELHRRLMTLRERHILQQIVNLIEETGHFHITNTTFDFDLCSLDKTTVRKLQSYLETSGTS
SIRT5 block – inhibitors of human sirtuin-5 desuccinylase; Q9NXA8; Purified SirT5, succinyl-peptide AMC, trypsin-coupled fluorescence; inhibition, % at 15 µM; actives 1.1% (n = 330,000); AID 652115; in the data active means inhibition above about 15%; inconclusive means no clear call, values can overlap the other calls
CaV13 ICDI inh – Disruptors of the CACNA1D IQ motif to Ca2+-dependent inactivation inhibitor domain association, primary screening, Förster resonance energy transfer in intact living …; HEK cells, CFP/YFP FRET ICDI-IQ, plate reader, 10 min; percent FRET-ratio fall versus neutral wells; actives 0.098% (n = 340,000); inhibition, % at 12.3 µM; AID 743397;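 active means mean replicate inhibition of at least 30% and at least 1% of replicates passing that level; inconclusive means only one of the two criteria is met; inactive means neither criterion is met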;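 further: 0% = median of the neutral control wells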
Active calls of the source: *; ! = a repeat was not active.

`CCN(CC)S(=O)(=O)c1ccc(NC(=O)COC(=O)CNC(=O)C2CCCCC2)cc1` gave S100A4 inh HTS 0.3, DENV2 CPE rescue 62.6*, MLL AF4-AF9 inh -0.4, SIRT5 block -1.8 and CaV13 ICDI inh -5.6.
`CCCn1cc(S(=O)(=O)c2ccc(C)cc2)c(=O)c2cc(OC)c(OC)cc21` gave S100A4 inh HTS 1.7, DENV2 CPE rescue 8.4, MLL AF4-AF9 inh 1.2, SIRT5 block 20.2* and CaV13 ICDI inh -5.5.
For O=C(NCC[C@@H]1CC[C@H](NC(=O)C2CCOCC2)[C@H](CO)O1)Nc1ccc(Cl)cc1 the results were S100A4 inh HTS 4.7, DENV2 CPE rescue -10.0, MLL AF4-AF9 inh -10.0 and SIRT5 block 0.5.
For O=C(C[C@H]1CC[C@@H]2[C@H](COC[C@@H](O)CN2C(=O)c2ccccc2)O1)Nc1ccccc1 the results were S100A4 inh HTS -12.6, DENV2 CPE rescue 7.8, MLL AF4-AF9 inh -0.9 and SIRT5 block 2.6.
For O=C(Nc1ccccc1)N1CCc2c([nH]c3ccccc23)C1C(F)(F)F (configuration not stated) the results were S100A4 inh HTS -2.7, DENV2 CPE rescue 1.0, SIRT5 block -0.4 and CaV13 ICDI inh -3.8.
Clc1ccccc1N1CCN(Cc2c[nH]c3ccccc23)CC1 was read as S100A4 inh HTS -1.4, DENV2 CPE rescue -4.9, MLL AF4-AF9 inh 11.8, SIRT5 block 3.1 and CaV13 ICDI inh -21.0.
`CN(Cc1ccccc1)C(=O)c1nc2ccccn2c1CN1CCC(N2CCOCC2)CC1` gave S100A4 inh HTS 3.9, DENV2 CPE rescue 4.2, MLL AF4-AF9 inh 7.7, SIRT5 block 15.0* and CaV13 ICDI inh -2.1.
`C[C@H](CO)N1C[C@H](C)[C@@H](CN(C)S(=O)(=O)c2ccccc2)Oc2ccc(NC(=O)CCCCCC(=O)Nc3ccccc3N)cc2C1=O` gave S100A4 inh HTS 2.2, DENV2 CPE rescue 0.9, MLL AF4-AF9 inh -4.1 and SIRT5 block 18.5*.
`C=CCN(CC=C)Cc1cc(=O)n2c(-c3ccccc3)csc2n1` gave S100A4 inh HTS -1.7, DENV2 CPE rescue 5.8, MLL AF4-AF9 inh 48.7*, SIRT5 block 2.9 and CaV13 ICDI inh -3.4.
Screening CN1C(=O)c2cc(NS(=O)(=O)c3ccc(Cl)cc3)ccc2OC[C@H]2O[C@@H](CC(=O)N3CCc4ccccc4C3)CC[C@@H]21 returned S100A4 inh HTS -2.7, DENV2 CPE rescue -3.5, MLL AF4-AF9 inh 0.8 and SIRT5 block 16.3*.
CO[C@H]1CN(C)C(=O)c2ccc(NC(=O)NC(C)C)cc2OC[C@H](C)N(C(=O)C2CCC2)C[C@H]1C was read as S100A4 inh HTS 9.0, DENV2 CPE rescue 3.0, MLL AF4-AF9 inh 0.0 and SIRT5 block 1.4.
For C[C@@H]1CCCCO[C@H](CN(C)Cc2ccncc2)[C@H](C)CN([C@@H](C)CO)C(=O)c2cc(NS(=O)(=O)c3ccccc3)ccc2O1 the results were S100A4 inh HTS 1.5, DENV2 CPE rescue 33.2*, MLL AF4-AF9 inh -7.3 and SIRT5 block -2.4.
For CC(C)NC(=O)N(C)C[C@H]1OCc2cnnn2CCCC(=O)N([C@H](C)CO)C[C@@H]1C the results were S100A4 inh HTS 1.4, DENV2 CPE rescue 91.8*!, MLL AF4-AF9 inh 0.3, SIRT5 block -1.9 and CaV13 ICDI inh -10.0.
`C[C@H]1CN([C@@H](C)CO)C(=O)c2cc(NS(=O)(=O)c3cn(C)cn3)ccc2O[C@@H]1CN(C)S(C)(=O)=O` gave S100A4 inh HTS -1.9, DENV2 CPE rescue 2.0, MLL AF4-AF9 inh -3.9 and SIRT5 block -4.0.
CC1=Nc2cc(C(=O)O)ccc2Sc2ccc(Br)cc21 was read as S100A4 inh HTS -6.3, DENV2 CPE rescue 8.6, MLL AF4-AF9 inh 1.5, SIRT5 block 23.4* and CaV13 ICDI inh -5.5.
`CN(C)CC(=O)N1[C@@H]2c3cccc(=O)n3C[C@H]1[C@H](CO)[C@H]2C(=O)NCc1ccccc1` gave S100A4 inh HTS 1.6, DENV2 CPE rescue 20.2*, MLL AF4-AF9 inh -15.6 and SIRT5 block 8.3.
COc1ccc(NC(=O)N(C)C[C@H]2Oc3ccc(NC(=O)Cn4cnnn4)cc3C(=O)N([C@@H](C)CO)C[C@H]2C)cc1 was read as S100A4 inh HTS -2.9, DENV2 CPE rescue -5.1, MLL AF4-AF9 inh -1.0 and SIRT5 block -2.0.
Screening Cn1c(=O)c2c(nc3n2CC(O)CN3c2ccc(O)cc2)n(C)c1=O (configuration not stated) returned S100A4 inh HTS 2.3, DENV2 CPE rescue 39.0*, MLL AF4-AF9 inh -1.6, SIRT5 block -4.2 and CaV13 ICDI inh -20.7.
Screening COCC#Cc1ccc2c(c1)O[C@H](CN(C)Cc1ccc3c(c1)OCO3)[C@H](C)CN([C@@H](C)CO)S2(=O)=O returned MLL AF4-AF9 inh -1.4.
Screening O=C(C1CC1)N1C[C@H]2[C@@H](c3ccccc31)[C@@H](CO)N2Cc1ccccc1Cl returned S100A4 inh HTS 3.1, DENV2 CPE rescue 18.4, MLL AF4-AF9 inh -4.9 and SIRT5 block 3.9.
Screening O=C(C[C@@H]1CC[C@@H](NC(=O)c2cnccn2)[C@H](CO)O1)NCc1ccccc1F returned S100A4 inh HTS 2.9, DENV2 CPE rescue inconclusive, MLL AF4-AF9 inh -2.6 and SIRT5 block -1.5.
Screening CCCC(=O)Nc1ccc2c(c1)C(=O)N(C)[C@@H]1CC[C@H](CC(=O)NCC3CC3)O[C@H]1CO2 returned S100A4 inh HTS 2.7, DENV2 CPE rescue 8.8, MLL AF4-AF9 inh -9.8 and SIRT5 block -0.5.
COc1ccc2c3c([nH]c2c1)[C@H](CO)N(C(=O)Nc1ccc(F)cc1)CC31CN(S(=O)(=O)c2ccccc2)C1 was read as S100A4 inh HTS 7.6, DENV2 CPE rescue 1.0, MLL AF4-AF9 inh -1.0 and SIRT5 block 0.6.
For COc1ccc(NC(=O)Nc2ccc3c(c2)CC(=O)N([C@@H](C)CO)C[C@@H](C)[C@H](CN(C)S(C)(=O)=O)O3)cc1 the results were S100A4 inh HTS 6.4, DENV2 CPE rescue 30.4* and MLL AF4-AF9 inh 0.1.
For O=C(c1ccc(Cl)cc1)N1CCc2c([nH]c3ccccc23)C1C(F)(F)F (configuration not stated) the results were S100A4 inh HTS -2.4, DENV2 CPE rescue 26.3*, MLL AF4-AF9 inh 5.4, SIRT5 block 3.5 and CaV13 ICDI inh 3.0.
For O=C(C[C@@H]1CC[C@@H](NC(=O)c2cccnc2)[C@@H](CO)O1)NCCN1CCCCC1 the results were S100A4 inh HTS 29.8, DENV2 CPE rescue 5.3, MLL AF4-AF9 inh -0.7 and SIRT5 block 0.9.
Screening CC1(c2nnnn2Cc2ccccc2)CCC(=O)N1CCOc1ccccc1 (configuration not stated) returned S100A4 inh HTS -4.8, DENV2 CPE rescue 92.1*, MLL AF4-AF9 inh 1.8 and CaV13 ICDI inh -11.6.
For CC(=NNC(=O)c1ccncc1)c1cccc(Cl)c1 the results were S100A4 inh HTS 2.9, DENV2 CPE rescue -2.2, MLL AF4-AF9 inh 1.0 and CaV13 ICDI inh -9.8.

Source: PubChem BioAssay (Broad Institute)
